From ChEMBL document CHEMBL5316280, “Development of N-(1-Adamantyl)benzamides as Novel Anti-Inflammatory Multitarget Agents Acting as Dual Modulators of the Cannabinoid CB2 Receptor and Fatty Acid Amide Hydrolase” (J Med Chem, 2023)
Calls of active or inactive are those of the source. The calls are words filed in the database; no cut-off is given here.

How the values were obtained:
THP-1 [1] = experiment: Antiinflammatory activity in human THP-1 monocytes assessed as decrease in TNFalpha level incubated for 24 hrs by ELISA based qRT-PCR analysis; format: functional, cell-based
Summary of the method: (§1)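 THP-1 cells were seeded at 1 x 10⁵ cells/ml for 48 h. For macrophages, cells were differentiated with 0.01 µM PMA for 48 h; monocytes received no PMA. Cells were then given 24 h with or without 10 µg/ml LPS, plus ligands alone or with the CB2R inverse agonist JTE907 (10 µM). Cytokines were measured in 5 µL supernatant (from 1 x 10⁴ cells) by ProQuantum immunoassay, read as pg/ml from kit titration curves; n=3.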

[2] = Metal chelating activity assessed as Fe2+-compound complex formation incubated for 15 mins by Ferrozine based assay
Summary of the method: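 FeSO₄ (25 µM) in water incubated with or without test compound (100 µM, DMSO) for 15 min at room temperature, 300 µL final. Ferrozine then added (1 mM final), shaken 15 min at room temperature. Absorbance of the ferrozine–Fe(II) magenta complex read at 562 nm; chelation seen as reduced complex formation.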

THP-1 [3] = experiment: Antiinflammatory activity in human THP-1 macrophages assessed as decrease in IL-6 level incubated for 24 hrs by ELISA based qRT-PCR analysis; format: functional, cell-based; summary of the method: as §1
[4] = biological target: T1, Fatty-acid amide hydrolase 1 (Homo sapiens, UniProt O00519); experiment: Inhibition of recombinant human FAAH using AMC-AA as substrate preincubated for 10 mins followed by substrate addition measured after 2 hrs by fluorometric assay
T1 sequence (O00519 whole entry): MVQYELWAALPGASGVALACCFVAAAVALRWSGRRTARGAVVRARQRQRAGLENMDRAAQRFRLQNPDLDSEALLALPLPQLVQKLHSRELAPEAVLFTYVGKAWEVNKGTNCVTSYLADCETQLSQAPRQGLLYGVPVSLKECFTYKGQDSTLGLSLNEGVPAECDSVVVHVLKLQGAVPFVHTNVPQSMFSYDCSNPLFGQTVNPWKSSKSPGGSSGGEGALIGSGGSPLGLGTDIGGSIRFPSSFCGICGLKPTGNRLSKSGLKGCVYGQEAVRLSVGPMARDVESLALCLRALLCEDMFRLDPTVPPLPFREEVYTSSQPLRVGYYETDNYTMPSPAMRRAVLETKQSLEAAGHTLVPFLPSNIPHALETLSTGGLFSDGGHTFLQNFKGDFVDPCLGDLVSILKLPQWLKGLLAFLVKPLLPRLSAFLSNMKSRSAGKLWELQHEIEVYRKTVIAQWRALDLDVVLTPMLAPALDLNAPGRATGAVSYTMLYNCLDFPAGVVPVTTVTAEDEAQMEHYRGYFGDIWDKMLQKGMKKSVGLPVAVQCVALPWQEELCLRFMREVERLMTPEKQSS
Summary of the method: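 Human recombinant FAAH preincubated with inhibitor at various concentrations in Tris-HCl 125 mM, Na₂EDTA 1 mM, pH 9.0, 10 min at room temperature with shaking. AMC-AA substrate then added (1 µM final); fluorescence read every 30 s for 2 h at 37 °C (ex 340/em 450 nm). Percent inhibition from no-inhibitor controls and no-enzyme blanks; IC50 from at least three independent runs in triplicate.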

Cannabinoid receptor 2 [5] = biological target: T2, Cannabinoid receptor 2 (Homo sapiens, UniProt P34972); experiment: Displacement of [3H]CP55940 from recombinant human CB2 receptor expressed in HEK293 cell membrane incubated for 90 mins by beta scintillation counter method; format: cell membranes
Summary of the method: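 HEK293 membranes stably expressing human CB2 (50 µg protein/well) competed with 0.2 nM [3H]-CP55,940 (final) against test compound at 10⁻¹²–10⁻⁵ M in Tris-HCl 50 mM, EGTA 2.5 mM, MgCl₂ 5 mM, 0.1% fatty-acid-free BSA, pH 7.4; 90 min at 30 °C. Nonspecific binding defined with 10 µM GW405833.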

THP-1 [6] = experiment: Antiinflammatory activity in human THP-1 monocytes assessed as increase in IL-10 level incubated for 24 hrs by ELISA based qRT-PCR analysis; format: functional, cell-based; summary of the method: as §1
THP-1 [7] = experiment: Antiinflammatory activity in human THP-1 macrophages assessed as increase in IL-10 level incubated for 24 hrs by ELISA based qRT-PCR analysis; format: functional, cell-based; summary of the method: as §1
THP-1 [8] = experiment: Antiinflammatory activity in human THP-1 monocytes assessed as decrease in IFNgamma level incubated for 24 hrs by ELISA based qRT-PCR analysis; format: functional, cell-based; summary of the method: as §1
THP-1 [9] = experiment: Antiinflammatory activity in human THP-1 macrophages assessed as decrease in IL-6 level incubated for 24 hrs in presence of […] by ELISA based qRT-PCR analysis; format: functional, cell-based; summary of the method: as §1
THP-1 [10] = experiment: Antiinflammatory activity in human THP-1 monocytes assessed as decrease in IL-1beta level incubated for 24 hrs by ELISA based qRT-PCR analysis; format: functional, cell-based; summary of the method: as §1
Cannabinoid receptor 2 [11] = biological target: T2, Cannabinoid receptor 2; experiment: Agonist activity at human CB2 receptor overexpressed in CHO-K1 cells assessed as cAMP level incubated for 30 mins by luminescence based assay relative to control; format: functional, cell-based; conditions: filed as agonist
Summary of the method: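 CHO-K1 cells overexpressing human CB2R were plated at 30 000 cells/well and held overnight at 37 °C, 5% CO2. Test samples were added as dose–response solutions with NKH-477 to stimulate adenylate cyclase, then incubated 30 min at 37 °C. cAMP was detected by luminescence after cell lysis. Values were normalized to NKH-477 alone as 100% response. Three independent experiments were run in triplicate.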

THP-1 [12] = experiment: Antiinflammatory activity in human THP-1 monocytes assessed as decrease in IL-6 level incubated for 24 hrs in presence of […] by ELISA based qRT-PCR analysis; format: functional, cell-based; summary of the method: as §1
THP-1 [13] = experiment: Antiinflammatory activity in human THP-1 macrophages assessed as increase in IL-4 level incubated for 24 hrs by ELISA based qRT-PCR analysis; format: functional, cell-based; summary of the method: as §1
Cannabinoid receptor 2 [14] = biological target: Cannabinoid receptor 2 (Mus musculus, UniProt P47936); experiment: Agonist activity at mouse CB2 receptor transfected in CHO-K1 cells assessed as beta2-arrestin recruitment incubated for 90 mins by luminescence based assay; format: functional, cell-based
Summary of the method: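 PathHunter eXpress kit using mouse CB2 receptor in CHO-K1 cells. Cells were seeded 48 h before the assay in kit medium. Compounds in cell plating reagent were incubated 90 min at 37 °C, 5% CO2. Working detection solution was then added for 60 min at room temperature to read β-arrestin recruitment.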

THP-1 [15] = experiment: Antiinflammatory activity in human THP-1 monocytes assessed as decrease in IL-6 level incubated for 24 hrs by ELISA based qRT-PCR analysis; format: functional, cell-based; summary of the method: as §1
Cannabinoid receptor 1 = Cannabinoid receptor 1 (Homo sapiens, UniProt P21554); experiment: Displacement of [3H]CP55940 from recombinant human CB1 receptor expressed in HEK293 cell membrane incubated for 60 mins by beta scintillation counter method
THP-1 [16] = experiment: Antiinflammatory activity in human THP-1 macrophages assessed as decrease in IFNgamma level incubated for 24 hrs in presence of […] by ELISA based qRT-PCR analysis; format: functional, cell-based; summary of the method: as §1
THP-1 [17] = experiment: Antiinflammatory activity in human THP-1 monocytes assessed as increase in IL-10 level incubated for 24 hrs in presence of […] by ELISA based qRT-PCR analysis; format: functional, cell-based; summary of the method: as §1
THP-1 [18] = experiment: Antiinflammatory activity in human THP-1 monocytes assessed as increase in IL-4 level incubated for 24 hrs in presence of […] by ELISA based qRT-PCR analysis; format: functional, cell-based; summary of the method: as §1

T2 sequence (P34972 whole entry): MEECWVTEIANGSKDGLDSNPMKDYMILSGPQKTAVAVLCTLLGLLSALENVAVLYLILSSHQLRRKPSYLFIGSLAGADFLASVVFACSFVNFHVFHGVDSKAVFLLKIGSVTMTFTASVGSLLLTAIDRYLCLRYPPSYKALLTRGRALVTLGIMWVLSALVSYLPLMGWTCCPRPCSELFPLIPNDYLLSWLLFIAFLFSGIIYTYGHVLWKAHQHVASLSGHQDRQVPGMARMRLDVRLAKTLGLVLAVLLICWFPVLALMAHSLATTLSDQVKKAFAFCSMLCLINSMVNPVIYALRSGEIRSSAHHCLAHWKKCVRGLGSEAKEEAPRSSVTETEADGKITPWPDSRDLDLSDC
Chain of Cannabinoid receptor 2 (Mus musculus, UniProt P47936) (P47936 whole entry): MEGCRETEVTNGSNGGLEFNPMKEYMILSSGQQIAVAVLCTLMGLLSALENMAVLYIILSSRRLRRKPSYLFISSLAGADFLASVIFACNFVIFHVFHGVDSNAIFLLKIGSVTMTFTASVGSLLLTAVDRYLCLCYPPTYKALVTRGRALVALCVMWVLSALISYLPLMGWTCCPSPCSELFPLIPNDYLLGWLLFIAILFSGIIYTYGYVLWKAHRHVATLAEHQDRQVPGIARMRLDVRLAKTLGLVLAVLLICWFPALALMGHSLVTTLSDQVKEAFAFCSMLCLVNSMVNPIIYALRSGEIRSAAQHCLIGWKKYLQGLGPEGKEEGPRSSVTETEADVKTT
Chain of Cannabinoid receptor 1 (P21554 whole entry): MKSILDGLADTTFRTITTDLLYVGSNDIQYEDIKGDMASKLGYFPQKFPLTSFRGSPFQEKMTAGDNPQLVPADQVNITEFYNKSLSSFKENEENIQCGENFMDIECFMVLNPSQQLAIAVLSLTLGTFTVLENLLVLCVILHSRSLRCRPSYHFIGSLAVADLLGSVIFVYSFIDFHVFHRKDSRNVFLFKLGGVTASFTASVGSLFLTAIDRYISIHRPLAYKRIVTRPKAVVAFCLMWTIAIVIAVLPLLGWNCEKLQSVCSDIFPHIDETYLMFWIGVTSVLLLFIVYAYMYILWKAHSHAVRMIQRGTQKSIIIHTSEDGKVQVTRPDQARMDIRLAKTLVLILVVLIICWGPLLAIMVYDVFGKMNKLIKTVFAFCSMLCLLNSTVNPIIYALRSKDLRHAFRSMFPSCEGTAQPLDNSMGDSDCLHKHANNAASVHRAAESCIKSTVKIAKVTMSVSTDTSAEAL

| Structure (SMILES) | Activity (THP-1 [1]) | Activity [2] | Activity (THP-1 [3]) | IC50 [4] [µM] | Ki (Cannabinoid receptor 2 [5]) [nM] | Activity (THP-1 [6]) | Activity (THP-1 [7]) | Activity (THP-1 [8]) | Activity (THP-1 [9]) | Activity (THP-1 [10]) | Emax (Cannabinoid receptor 2 [11]) [%] | Activity (THP-1 [12]) | Activity (THP-1 [13]) | EC50 (Cannabinoid receptor 2 [14]) [nM] | Activity (THP-1 [15]) | Ki (Cannabinoid receptor 1) [nM] | Activity (THP-1 [16]) | Activity (THP-1 [17]) | Activity (THP-1 [18]) |
| --- | --- | --- | --- | --- | --- | --- | --- | --- | --- | --- | --- | --- | --- | --- | --- | --- | --- | --- | --- |
| O=C(NC12CC3CC(CC(C3)C1)C2)c1ccccc1OCc1ccccc1 | Active | Active | inactive | 4 | 14.8 | Active | Active | Active | inactive | Active | 96.3 | inactive | Active | 51.8 | inactive | 241 | inactive | inactive | inactive |
| O=C(NC12CC3CC(CC(C3)C1)C2)c1ccccc1OCC1CCCCC1 | Active | Active | Active | 3.4 | 20.1 | Active | Active | Active | inactive | Active | 90.1 | inactive | Active | 10.7 | Active | 67.6 | inactive | inactive | inactive |
| CCCCCOc1ccccc1C(=O)NC12CC3CC(CC(C3)C1)C2 | Active | Active | Active | 6.2 | 10.8 | Active | Active | Active | inactive | inactive | 95.3 | inactive | Active | 23.8 | inactive | 153 | inactive | inactive | inactive |
